Data on seven molecules can be found in ChEMBL document CHEMBL1140880, “Arylphthalazines as potent, and orally bioavailable inhibitors of VEGFR-2” (Bioorg Med Chem, 2009).

Series [1] is described as follows: Solubility in deionized water. The series is classed as physicochemical.
For series [2], the target named is Fibroblast growth factor receptor 1 (Homo sapiens) (UniProt P11362). Briefly: Inhibition of FGFR1 at 10 uM.
Series [3] in a line: Inhibition of adenosine receptor at 10 uM.
Series [4] can be described thus: Cmax in CD1 mouse at 30 mg/kg administered as 5% phosal solution after 24 hrs. The format is ADME, organism-based. Set-up: dose 30 mg/kg. The settings on record: in vivo. The procedure, abridged:
(§1)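 Female CD-1 mice (n = 3) given 30 mg/kg orally in 5% phosal solution (dihydrochloride salt; target ca. 3 mg/mL, dosed at 10 mL/kg).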

Series [5] can be described thus: Drug level in po dosed CD1 mouse administered as 5% phosal solution after 4 hrs. The format is ADME, organism-based. As to conditions: in vivo, read-out: Drug uptake; call rule not given here. The essentials:
(§2)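 Preliminary exposure study in female CD-1 mice dosed by oral route; vehicles included 5% phosal solution. Plasma analysed for compound at 1-h and 4-h timepoints.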

The target in series [6] is T1, Vascular endothelial growth factor receptor 2 (Homo sapiens, UniProt P35968). As to conditions: HEK293.
Target sequence in this assay (P35968 whole entry, looked up): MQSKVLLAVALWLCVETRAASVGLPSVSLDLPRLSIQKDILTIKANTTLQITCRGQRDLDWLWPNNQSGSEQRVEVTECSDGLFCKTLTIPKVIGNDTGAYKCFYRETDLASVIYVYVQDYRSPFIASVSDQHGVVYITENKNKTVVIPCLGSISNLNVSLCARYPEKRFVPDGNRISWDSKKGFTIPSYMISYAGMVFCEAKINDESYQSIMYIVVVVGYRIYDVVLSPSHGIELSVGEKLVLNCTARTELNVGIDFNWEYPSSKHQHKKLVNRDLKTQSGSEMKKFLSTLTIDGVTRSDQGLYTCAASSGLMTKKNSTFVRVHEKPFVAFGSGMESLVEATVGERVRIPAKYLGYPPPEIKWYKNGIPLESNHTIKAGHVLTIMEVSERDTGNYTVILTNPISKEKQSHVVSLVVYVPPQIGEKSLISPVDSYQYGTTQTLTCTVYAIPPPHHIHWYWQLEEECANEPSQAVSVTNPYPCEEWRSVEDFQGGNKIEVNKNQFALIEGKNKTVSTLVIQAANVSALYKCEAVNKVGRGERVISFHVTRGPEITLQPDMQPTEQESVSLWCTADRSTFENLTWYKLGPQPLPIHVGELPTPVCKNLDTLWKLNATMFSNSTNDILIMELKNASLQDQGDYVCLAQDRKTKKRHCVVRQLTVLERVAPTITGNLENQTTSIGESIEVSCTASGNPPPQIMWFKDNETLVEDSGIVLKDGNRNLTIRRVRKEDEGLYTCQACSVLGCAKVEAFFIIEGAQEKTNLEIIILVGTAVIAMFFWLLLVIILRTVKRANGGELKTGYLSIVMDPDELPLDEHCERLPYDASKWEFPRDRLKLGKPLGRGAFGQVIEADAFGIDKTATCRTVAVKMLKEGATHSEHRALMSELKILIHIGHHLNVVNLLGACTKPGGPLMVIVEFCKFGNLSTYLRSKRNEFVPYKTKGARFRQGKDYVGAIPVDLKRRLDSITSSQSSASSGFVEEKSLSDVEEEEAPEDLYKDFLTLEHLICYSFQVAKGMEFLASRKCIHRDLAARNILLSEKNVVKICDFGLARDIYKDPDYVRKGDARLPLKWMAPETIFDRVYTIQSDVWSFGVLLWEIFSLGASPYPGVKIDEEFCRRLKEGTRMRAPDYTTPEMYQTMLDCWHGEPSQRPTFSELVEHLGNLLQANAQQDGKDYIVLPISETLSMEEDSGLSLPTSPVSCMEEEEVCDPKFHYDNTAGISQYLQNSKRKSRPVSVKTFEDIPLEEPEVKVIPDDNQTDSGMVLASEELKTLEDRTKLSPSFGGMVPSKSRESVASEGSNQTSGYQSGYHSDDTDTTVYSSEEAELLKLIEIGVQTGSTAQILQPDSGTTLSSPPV
Series [7] deals with Histamine H2 receptor (Homo sapiens) (UniProt P25021). Briefly: Inhibition of histamine H2 receptor at 10 uM.
Sequence of Histamine H2 receptor (Homo sapiens) (P25021 whole entry): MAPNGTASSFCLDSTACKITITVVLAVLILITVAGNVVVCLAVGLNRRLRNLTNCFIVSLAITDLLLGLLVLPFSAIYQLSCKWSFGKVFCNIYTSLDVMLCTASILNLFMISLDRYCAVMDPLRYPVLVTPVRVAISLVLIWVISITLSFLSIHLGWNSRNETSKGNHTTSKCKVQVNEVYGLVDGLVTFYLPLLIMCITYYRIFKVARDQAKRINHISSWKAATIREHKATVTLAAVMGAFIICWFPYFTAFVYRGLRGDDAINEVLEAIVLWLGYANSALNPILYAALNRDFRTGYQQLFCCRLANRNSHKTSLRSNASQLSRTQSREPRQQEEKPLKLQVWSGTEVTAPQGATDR
The target in series [8] is Sodium-dependent dopamine transporter (Homo sapiens) (UniProt Q01959). Briefly: Inhibition of dopamine transporter at 10 uM.
Sequence of Sodium-dependent dopamine transporter (Homo sapiens) (Q01959 whole entry): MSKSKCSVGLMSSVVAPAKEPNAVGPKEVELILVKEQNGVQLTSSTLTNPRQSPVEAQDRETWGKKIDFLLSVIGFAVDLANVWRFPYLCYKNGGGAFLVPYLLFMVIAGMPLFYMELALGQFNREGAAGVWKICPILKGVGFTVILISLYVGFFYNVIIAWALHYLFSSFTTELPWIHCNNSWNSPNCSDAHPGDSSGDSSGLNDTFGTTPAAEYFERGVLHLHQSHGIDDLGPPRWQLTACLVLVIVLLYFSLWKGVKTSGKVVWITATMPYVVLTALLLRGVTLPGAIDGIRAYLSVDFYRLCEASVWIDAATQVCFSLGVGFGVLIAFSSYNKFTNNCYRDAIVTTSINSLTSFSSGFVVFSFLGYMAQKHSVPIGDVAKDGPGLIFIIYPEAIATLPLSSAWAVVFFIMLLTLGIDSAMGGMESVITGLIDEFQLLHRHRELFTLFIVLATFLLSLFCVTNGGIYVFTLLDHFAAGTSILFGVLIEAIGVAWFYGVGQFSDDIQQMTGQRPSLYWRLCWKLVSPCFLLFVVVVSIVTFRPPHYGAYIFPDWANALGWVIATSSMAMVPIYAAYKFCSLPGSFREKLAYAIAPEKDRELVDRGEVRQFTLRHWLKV
Series [9] deals with HUVEC. Put plainly: Inhibition of VEGF-stimulated HUVEC cell proliferation treated before 2 hrs of VEGF challenge assessed after 3 days by [3H]thymidine incorporation assay. The format is functional. As to conditions: Homo sapiens, read-out: ED50 (the source's name). The procedure, abridged: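 HUVEC seeded at 1 × 10^4 cells/well in EGM and allowed to adhere ≥4 h. Cells then quiesced 72 h in medium lacking EGF, VEGF and FGF with 1% FBS. Compound added for 2 h (0.1% DMSO), then stimulation with VEGF-165 (5 ng/well) for 3 days.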

Series [10] can be described thus: AUC (0 to 24 hrs) in CD1 mouse at 30 mg/kg administered as 5% phosal solution. The series is classed as ADME, organism-based. Set-up: time < 24 hr, dose 30 mg/kg. As to conditions: plasma. The procedure, abridged: as §1
Series [11] addresses Cytochrome P450 3A4 (Homo sapiens, UniProt P08684). Put plainly: Inhibition of CYP3A4. The format is ADME.
Series [12] is described as follows: Drug level in po dosed CD1 mouse administered as 5% phosal solution after 1 hr. The format is ADME, organism-based. The settings on record: in vivo, read-out: Drug uptake. The essentials:
as §2

Series [13] addresses Vascular endothelial growth factor receptor 3 (Homo sapiens) (UniProt P35916). Briefly: Inhibition of VEGFR3 at 10 uM.
Series [14] deals with Voltage-gated inwardly rectifying potassium channel KCNH2 (Homo sapiens, UniProt Q12809). Briefly: Inhibition of human ERG. As to conditions: read-out: ED50 (the source's name).
Sequence of Voltage-gated inwardly rectifying potassium channel KCNH2 (Q12809 whole entry): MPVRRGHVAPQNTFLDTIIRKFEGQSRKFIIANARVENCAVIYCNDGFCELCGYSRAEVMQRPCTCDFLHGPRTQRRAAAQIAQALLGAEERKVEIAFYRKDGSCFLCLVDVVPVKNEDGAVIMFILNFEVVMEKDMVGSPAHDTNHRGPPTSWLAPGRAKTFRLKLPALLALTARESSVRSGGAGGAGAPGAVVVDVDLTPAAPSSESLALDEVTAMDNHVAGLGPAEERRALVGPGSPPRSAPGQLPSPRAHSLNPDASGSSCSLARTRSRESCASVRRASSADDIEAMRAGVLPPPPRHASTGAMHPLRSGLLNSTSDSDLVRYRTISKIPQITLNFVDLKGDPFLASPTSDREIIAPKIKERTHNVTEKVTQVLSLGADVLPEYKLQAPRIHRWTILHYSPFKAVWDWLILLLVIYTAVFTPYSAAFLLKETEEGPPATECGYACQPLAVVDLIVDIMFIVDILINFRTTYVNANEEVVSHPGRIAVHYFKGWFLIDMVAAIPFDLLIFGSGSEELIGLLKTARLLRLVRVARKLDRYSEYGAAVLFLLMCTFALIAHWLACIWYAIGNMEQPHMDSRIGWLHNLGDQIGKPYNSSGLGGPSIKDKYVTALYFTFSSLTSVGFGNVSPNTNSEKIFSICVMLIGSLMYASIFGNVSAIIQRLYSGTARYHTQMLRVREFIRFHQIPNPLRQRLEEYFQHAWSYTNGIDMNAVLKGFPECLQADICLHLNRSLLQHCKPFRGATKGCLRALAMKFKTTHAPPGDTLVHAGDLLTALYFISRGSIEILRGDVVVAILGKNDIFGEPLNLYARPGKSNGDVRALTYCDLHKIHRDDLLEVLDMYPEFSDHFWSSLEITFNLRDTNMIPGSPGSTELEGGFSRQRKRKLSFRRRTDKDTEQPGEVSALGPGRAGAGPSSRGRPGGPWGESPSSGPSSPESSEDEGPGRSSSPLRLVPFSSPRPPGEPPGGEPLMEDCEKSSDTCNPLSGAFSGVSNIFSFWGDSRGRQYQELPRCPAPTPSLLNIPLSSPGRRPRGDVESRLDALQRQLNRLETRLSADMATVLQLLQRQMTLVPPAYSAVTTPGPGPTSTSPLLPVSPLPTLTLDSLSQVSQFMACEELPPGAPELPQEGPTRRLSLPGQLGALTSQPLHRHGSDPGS
Series [15] has as its target T1, Vascular endothelial growth factor receptor 2. Put plainly: Inhibition of VEGFR2 by HTRF method. In general terms: Time-resolved FRET reads energy transfer from a long-lived donor to a nearby acceptor.
Target sequence in this assay (P35968 whole entry): as the sequence (P35968 whole entry, looked up) above

In brackets after ≈: the same amount, converted by molar mass.

Sequence of Cytochrome P450 3A4 (P08684 whole entry): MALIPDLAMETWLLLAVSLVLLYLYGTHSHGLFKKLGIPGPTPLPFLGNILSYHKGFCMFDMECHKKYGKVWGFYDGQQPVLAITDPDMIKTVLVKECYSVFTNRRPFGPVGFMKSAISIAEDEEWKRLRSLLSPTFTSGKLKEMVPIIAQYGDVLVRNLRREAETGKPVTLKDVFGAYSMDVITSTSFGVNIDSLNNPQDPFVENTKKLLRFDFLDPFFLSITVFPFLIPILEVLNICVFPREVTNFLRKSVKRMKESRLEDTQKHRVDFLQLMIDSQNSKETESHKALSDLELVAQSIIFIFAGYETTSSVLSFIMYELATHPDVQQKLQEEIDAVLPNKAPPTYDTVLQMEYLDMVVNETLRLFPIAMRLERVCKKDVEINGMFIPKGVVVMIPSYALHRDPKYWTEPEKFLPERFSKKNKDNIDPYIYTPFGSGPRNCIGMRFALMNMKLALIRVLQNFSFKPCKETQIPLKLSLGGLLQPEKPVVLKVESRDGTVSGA
Sequence of Fibroblast growth factor receptor 1 (Homo sapiens) (P11362 22-822 limits assumed): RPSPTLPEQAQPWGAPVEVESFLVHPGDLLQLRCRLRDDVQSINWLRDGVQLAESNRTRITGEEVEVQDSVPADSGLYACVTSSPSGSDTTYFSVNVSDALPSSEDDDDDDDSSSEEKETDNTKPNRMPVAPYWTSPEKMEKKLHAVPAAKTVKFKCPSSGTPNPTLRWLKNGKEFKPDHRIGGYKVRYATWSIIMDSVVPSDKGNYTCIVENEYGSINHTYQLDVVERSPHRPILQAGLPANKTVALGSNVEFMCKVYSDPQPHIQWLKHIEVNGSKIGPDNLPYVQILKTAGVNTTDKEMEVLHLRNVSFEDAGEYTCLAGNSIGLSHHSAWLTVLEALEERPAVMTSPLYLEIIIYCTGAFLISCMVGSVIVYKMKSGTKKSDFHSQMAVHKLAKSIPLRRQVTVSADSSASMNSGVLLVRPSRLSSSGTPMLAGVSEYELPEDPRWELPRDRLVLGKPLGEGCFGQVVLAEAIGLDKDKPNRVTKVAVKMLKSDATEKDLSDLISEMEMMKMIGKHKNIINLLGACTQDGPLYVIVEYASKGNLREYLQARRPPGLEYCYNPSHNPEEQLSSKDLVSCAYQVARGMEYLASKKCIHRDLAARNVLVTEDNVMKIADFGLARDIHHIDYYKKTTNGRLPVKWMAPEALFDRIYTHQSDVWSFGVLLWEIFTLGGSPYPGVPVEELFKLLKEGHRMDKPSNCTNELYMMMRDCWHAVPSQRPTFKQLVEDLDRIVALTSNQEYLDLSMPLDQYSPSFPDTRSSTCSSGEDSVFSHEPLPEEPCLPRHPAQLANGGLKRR

The solubility is the concentration that dissolves in the medium under given conditions. Read a high solubility as much dissolved substance. By inhibition is commonly meant the share of the control response that was lost under treatment. The Cmax is the peak of the concentration-time curve. For orientation: AUC(0-t) means the area under the concentration-time curve up to a stated or last time point. High values mean high exposure, low ones low exposure. In series [1], `Clc1ccc(Nc2nnc(-c3cccc4cnccc34)c3ccccc23)cc1` registered a solubility of 1000 µg/mL (≈ 2610 µM). Moreover, the inhibition in series [2] was 38%; in [3], 65%; in series [7] it was 54%; in series [8] it was 77%; in series [13] it was 33%. Further, the Cmax in [4] was 25.9 µM. For the same molecule, the concentration at 4 h in series [5] came out at 18.8 µM. In series [6], the ED50 was determined as 10 nM. Moreover, the EC50 in series [9] turned out to be 210 nM. Also, the AUC(0-t) at 24 h in series [10] worked out at 891 µM·h. In addition, the Activity entry in series [11] was “Not Active”. Also, in series [12], the concentration at 1 h was 22.7 µM. Moreover, the IC50 in [14] came out at 3000 nM.

Consider `CC(C)(C)c1ccc(Nc2nnc(-c3ccc(C(N)=O)cc3)c3ccccc23)cc1`, for which the EC50 in series [9] came out at 250 nM.

As to `COc1cc2/c(=N/c3ccc(Br)cc3F)nc[nH]c2cc1OCC1CCN(C)CC1` [VANDETANIB], the EC50 in series [9] is 280 nM.

`CNS(=O)(=O)c1ccc(Nc2nnc(-c3ccc(C(N)=O)cc3)c3ccccc23)cc1`: the IC50 in [15] is > 10000 nM.

`NC(=O)c1ccc(-c2nnc(Nc3ccc(Oc4ccccc4)cc3)c3ccccc23)cc1`: in series [15], the IC50 was > 10000 nM.

As to `COc1ccc(Nc2nnc(-c3ccc(C(N)=O)cc3)c3ccccc23)cc1`, in series [6], the ED50 is > 10000 nM.

For the molecule `COc1cc2c(Oc3ccc4[nH]c(C)cc4c3F)ncnc2cc1OCCCN1CCCC1` [CEDIRANIB], in series [9], the EC50 was 12 nM.
